Results reported in the EternaBench riboswitch data.

Test system: MS2 coat protein
Assay: apparent Kd, MS2 coat protein; higher = weaker binding; RNA-MaP array; FMN 200 µM where present
In short: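 The apparent Kd is reported as the median of filtered per-cluster binding-curve fits. To get these curves, designs transcribed by stalled E. coli RNA polymerase on Illumina sequencing-chip clusters were titrated with SNAP-549-labelled MS2 coat protein from 0.7 or 1.5 nM, doubling to 3 µM. Titrations were run without and then with constant ligand in 100 mM Tris-HCl pH 7.5, 80 mM KCl, 4 mM MgCl2, BSA, DTT, yeast tRNA and Tween-20, and green signal was normalised to red-channel RNA signal and control-cluster median Fmax.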

[1] = designed as: OFF switch for flavin mononucleotide, no ligand
[2] = ligand present: flavin mononucleotide, designed as: OFF switch for flavin mononucleotide
[3] = designed as: ON switch for flavin mononucleotide, no ligand
[4] = ligand present: flavin mononucleotide, designed as: ON switch for flavin mononucleotide

Row | Sequence | apparent Kd [1] | apparent Kd [2] | apparent Kd [3] | apparent Kd [4]
1 | AUGAGGGAAGUAGGAUAUGAUCAAGACAUGAGGAUCACCCAUGUAAUGAGGGUGUGUGUCUUUGUUCAGAAGGACUUGUAUCAA | 60.4 nM | 60.4 nM |  | 
2 | AUGAGUAAAGCAGGAUAUCUAUUGUCUCUGUAACAUGAGGAUCACCCAUGUAGAGAAGGGCUUAGUCAUUCUCUUCGGAGUUGU | 17.4 nM | 16.6 nM |  | 
3 | AUGAUUAUAUUAUACAUGAGGAUCACCCAUGUUAUAAGUCAUGAGGAUAUGGUAUUGUAGUUAUUCCAGAAGGCAUUUAACUUA |  |  | 7.02 nM | 5.79 nM
4 | AUGCAACAUGAGGAUCACCCAUGUGAGGAUAUCGUAUAAUACUGUUGAAAGAGUUAGACGAGAAGGCACACCGU | 28.2 nM | 54 nM |  | 
5 | AUGCCGGGCCGAGGAUAUAAGUCUAGGACAUGAGGAUCACCCAUGUAUGUCUUAGAAGGCGGCCCGGCAAGCCUGUUACAGGCA |  |  | 27.7 nM | 6.6 nM
6 | AUGCUAGUGUGAGGAUAUUAACAUGAGGAUCACCCAUGUUGGAAGAUCAUGACGAUCACGCAUGAUAAGAAGGUACAUUAGCAU | 40.8 nM | 94.9 nM |  | 
7 | AUGCUAGUGUGAGGAUAUUAACAUGAGGAUCACCCAUGUUGGAAGUACACGACAUGAGGUACAUUUAAGAAGGUACAUUAGCAU | 145 nM | 161 nM |  | 
8 | AUGCUUAUCGAAGGAUAUGGUUACAUGAGGAUCACCCAUGUUAUGCUUGGUUACUUGUUUAGUUUCCAGAAGGUCGAUUAGUUA | 46.9 nM | 174 nM |  | 
9 | AUGCUUCACACAGGAUAUACAUGAGGAUCACCCAUGUGUCCUAAGUAGCUGACACGAGCUACGCGGUAGAAGGGUGUGAAGCAU | 21.6 nM | 154 nM |  | 
10 | AUGCUUUUUGUAGGAUAUACAUUUUGUACGUAUGUAGAAGGACAUGAGGAUCACCCAUGUAAAUAAAUAUUAAAUAUCAUACUU | 54.6 nM | 39.6 nM |  | 
11 | AUGGAUAUCACAGGAUAUGCCAUGGAUACCAUGGCAGAAGGGUGAUCCAUCCUAUGUAAAUACAUGAGGAUCACCCAUGUGUCC |  |  | 16.1 nM | 13.7 nM
12 | AUGGCGUGAGGAUAUGCGCAGGUUAACAUGAGGAUCACCCAUGUGGGCAUUGGUUUUCACGCAGAAGGUACGUUAA | 14.5 nM | 15.2 nM |  | 
13 | AUGGUACAUGAGGAUCACCCAUGUCAGGAUAUCGGCUUUAACGUGAAAAGAGUGUUAGCGAGAAGGGACUGCUC | 23.6 nM | 28.7 nM |  | 
14 | AUGGUACAUGAGGAUCACCCAUGUUAGGAUAUCGCGUGUUCUAAAACUAAGAGAUACACGAGAAGGGACGACAU | 90.2 nM | 67.7 nM |  | 
15 | AUGUACCUAGGAUAUACAUGAGGAUCACCCAUGUAGCUUCACGUGGUAGGAUCCUUUGGUAGAAGGAGGAUCUU | 37.3 nM | 68.2 nM |  | 
16 | AUGUUAUAUGAAGGAUAUACUUAACAUGAGGAUCACCCAUGUGGUGUUGUGAGUGAGUGAGUUUAGUAGAAGGUCAAUUCUUUU | 256 nM | 263 nM |  | 
17 | AUGUUAUUGGAAGGAUAUAGUUUACUAUUCUAACAUGAGGAUCACCCAUGUAACCUUAUGUGUAUCUAGAAGGUCCAUAACUUA | 54.6 nM | 62.3 nM |  | 
18 | AUGUUUCAUGUAGGAUAUGCAUACUGUUAGUAUGCAGAAGGACAUGAGGAUCACCCAUGUAUAUUAUCAUUACAUAUCAUACAU | 60.4 nM | 492 nM |  | 
19 | AUUAAAACAUAGGAUAUCGAAUUUAUCAUUUAACGAGAAGGAUGAACAUGAGGAUCACCCAUGUGGUAUCAUGG | 361 nM | 207 nM |  | 
20 | AUUAACUACAUAGGAUAUUGAUACAUGAGGAUCACCCAUGUCACGUAUUUAUAUUAAACAUUUGACAAGAAGGAUGUGGUUACA |  |  | 17.2 nM | 7.01 nM
21 | AUUACAAUUUUAUACAUGAGGAUCACCCAUGUUAUAAGUCAUGAGGAUAUGGUAUUGUAGUUAUUCCAGAAGGCAUUUAGCUAA |  |  | 8.75 nM | 7.64 nM

Row | Sequence | apparent Kd [1] | apparent Kd [2] | apparent Kd [3] | apparent Kd [4]
22 | AUUACCAGAGGAUAUGCGAGGGUGUACCUCCCACAGCGAACACAUGAGGAUCACCCAUGUAGAAGGCUGAACAU | 38.9 nM | 33 nM |  | 
23 | AUUAUACAUGAGGAUCACCCAUGUAAUUAAUCUAGUAAGAUCUAGGAUAUCAGCUCGAAUAGAGCUGAGAAGGAGAUCACAUGU |  |  | 53.6 nM | 20.7 nM
24 | AUUAUACAUGAGGAUCACCCAUGUAAUUAAUUAAUUAAGAUCUAGGAUAUCAGCUCGUUUAGAGCUGAGAAGGAGAUCACAUGU |  |  | 30.1 nM | 18.8 nM
25 | AUUAUGACCGAGUAAAGCUUCAAAACAUGAGGAUCACCCAUGUAGGAUAUCAGCACGAUAAGUGCUGAGAAGGACAUCUCGGUC | 14.3 nM | 15.1 nM |  | 
26 | AUUAUGUAAGGAUAUCUUACAUGUGACUUCGGUCACUGUUAAGAGAAGGUACAUGAGGAUCACCCAUGUAGAAC | 18.7 nM | 28.7 nM |  | 
27 | AUUCCCAACCAGAAGGACAUGAGGAUCACCCAUGUAGGAUAUGGGUGGGCGACCCGAACUUGGACGAAAUCGCAAUUCUCACAC |  |  | 57.8 nM | 10.4 nM
28 | AUUGUAUGGGAAGGAUAUAGAAUAUUAUUUUAACAUGAGGAUCACCCAUGUAACCUUAUGUGUAGCUAGAAGGUCCGUUUAUUA | 131 nM | 157 nM |  | 
29 | AUUGUUUAUGUAGGAUAUGCCUGGCGUGCCUUUGCAGAAGGACAUGAGGAUCACCCAUGUAUUGCGGUCUGCGUUCAGAUCGCA | 33.2 nM | 44.3 nM |  | 
30 | AUUUAAAUGUCAGGAUAUGGUAGUUUAUACUUAUCAGAAGGGAUAAUUAUACUCAAGUACAUGAGGAUCACCCAUGUUAAAUCA |  |  | 30.5 nM | 15.8 nM
31 | AUUUAAAUGUCAGGAUAUGUUAGUUUAUACUUAGUAGAAGGGAUAAUUAUACUCAAGUACAUGAGGAUCACCCAUGUUAAAUCA |  |  | 21 nM | 18.5 nM
32 | AUUUAGAGAGGAUAUAUAAUGUGAAACAUGAGGAUCACCCAUGUAAUAUUAUGGAUGUAAAUAGAAGGCUCAUUUA | 32.7 nM | 27.7 nM |  | 
33 | AUUUAGUGCGAGAAGGCGUGGUCACAUGAGGAUCACCCAUGUCAGUACACGAGGAUAUCGUUUCGCUGUGUAAACACAAGCGAC |  |  | 40.3 nM | 6.15 nM
34 | AUUUUGUGAGGAUAUGUGGCUUCGAUCGUGAAAACGAGGCUACAGAAGGCACAUGAGGAUCACCCAUGUUCCUA | 20.5 nM | 169 nM |  | 
35 | CAACCGUUGCAGAAGGUUAAAUAUAUCAACUUAUGGACAACAUGAGGAUCACCCAUGUUUUUGUUGAAGGAUAUGCAAGGGUUG | 5.89 nM | 5.71 nM |  | 
36 | CAACGUGGAGGAUAUUAGCGAGACAACAUGAGGAUCACCCAUGUGGUACUCAUCUCCUCCUGAGAAGGCUACGCCC | 11.8 nM | 12.3 nM |  | 
37 | CAACUGUGAGGAUAUGGUGAGUAGUGCCUGAGCGCUGCUCACCAGAAGGCACAUGAGGAUCACCCAUGUAUAAC | 42.9 nM | 176 nM |  | 
38 | CAAGGAUACUUAUAAGCUGACAAACCAGAAGGAUGAGCCUCUACAUGAGGAUCACCCAUGUGUUCGUAGGAUAUGGGUCGGAAG |  |  | 11.3 nM | 31.5 nM
39 | CAAGUGUCAGGAUAUACAUGAGGAUCACCCAUGUGUCUUUGUGAUCGUAGGGUGCACCGUAGAAGGGACACUCC | 70.4 nM | 127 nM |  | 
40 | CAAUGUACCUAGGAUAUAACCUACGACAUUGGGUUAGAAGGAGGAACAUGAGGAUCACCCAUGUGACUUCGCAA | 10 nM | 11.9 nM |  | 
41 | CAAUUGGCACAGAAGGGUGACAUGAGGAUCACCCAUGUAGCGUGGCAUUCAGGAGGAGCCACGCCACAGGAUAUGUGCGGGCAC |  |  | 107 nM | 155 nM
42 | CACAAGAAAGUCGAAGGUUGAAGUAGAAGGACUAUAACAUGACAUGAGGAUCACCCAUGUGCCAAGUAGGAUAUGCUUUAAUCG | 7.7 nM | 7.38 nM |  | 
